Source: PubChem BioAssay (Broad Institute)
GSK3B inh: human GSK3beta kinase inhibitors, primary screen, biochemical, cell-free homogeneous, HTS; GST-GSK3beta kinase, ADP-Glo luminescence, 60 min; hits give low values; activity score (negative = inhibition), % at 10 µM; 300,000 tested, 0.038% active; Glycogen synthase kinase-3 beta (Homo sapiens), P49841;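 active = more than half of replicate wells score below -50%, meaning over 50% inhibition versus plate controls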;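 also: 0% = median DMSO wells and -100% = median GW8510 positive control wells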
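Test system: GST-fused GSK3beta enzyme, cell-free | Quantity: 1.6 ng GST-GSK3beta enzyme per well | Reagent: 25 µM ATP with peptide substrate | Schedule: 60 min enzyme reaction, room temperature | Signal: Luminescent ADP-Glo measurement of ADP formed | Read-out basis: Score relative to plate controls | Control set: DMSO and 20 µM GW8510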
DYRK1A inh: rat Dyrk1A kinase inhibitors, primary screen, biochemical, single point, plate reader. Dual specificity tyrosine-phosphorylation-regulated kinase 1A (Rattus norvegicus), Q63470. ADP-Glo luminescence, NFATc1 peptide. inhibition, % at 12.5 µM. 310,000 tested, 0.43% active; in the data active = inhibition above about 50%;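 also: plate controls were vehicle with enzyme for no effect and no enzyme for full effect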
STK33 kinase inh: inhibitors of purified STK33 kinase, primary screen, biochemical, ADP-Glo luminescence, homogeneous, cell-free; MBP phosphorylation; inhibition, % at 10 µM; 320,000 tested, 0.073% active; AID 2661, 2010;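 active = inhibition at or above 25%, using the most active replicate where run in duplicate; inactive = inhibition below 25%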
Target sequence (Q9BYT3 whole entry, looked up): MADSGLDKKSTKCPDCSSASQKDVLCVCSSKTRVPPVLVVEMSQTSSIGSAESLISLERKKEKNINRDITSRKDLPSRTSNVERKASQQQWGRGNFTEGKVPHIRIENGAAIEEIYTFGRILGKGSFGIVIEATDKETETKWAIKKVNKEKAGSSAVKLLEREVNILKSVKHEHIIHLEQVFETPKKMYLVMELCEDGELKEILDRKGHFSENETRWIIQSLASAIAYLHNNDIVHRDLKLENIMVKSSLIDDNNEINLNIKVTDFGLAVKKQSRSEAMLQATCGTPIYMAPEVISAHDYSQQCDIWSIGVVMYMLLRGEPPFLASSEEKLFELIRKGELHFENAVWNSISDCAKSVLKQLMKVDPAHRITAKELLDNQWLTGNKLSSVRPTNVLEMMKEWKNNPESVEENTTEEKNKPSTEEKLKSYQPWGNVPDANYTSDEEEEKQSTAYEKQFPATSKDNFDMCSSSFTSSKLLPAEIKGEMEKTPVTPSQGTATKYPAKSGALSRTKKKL
CDK5 inh: inhibitors of human CDK5/p35 kinase, primary screen, biochemical, single concentration | Cyclin-dependent kinase 5 (Homo sapiens) + Cyclin-dependent kinase 5 activator 1 (Homo … | Recombinant CDK5/p35, ADP-Glo luminescence, 60 min | inhibition, % at 10 µM | AID 488839, 2010 | 330,000 tested, 0.01% active;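 active = highest replicate inhibition of at least 50% and at least 75% of replicates reaching 50%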;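 also: plate controls were DMSO neutral control for no effect and GW8510 at 10 µM for full effect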
GSK3A inh: blockers of GSK3A enzyme activity – biochemical, luminescence, cell-free homogeneous, HTS, primary screen. Glycogen synthase kinase-3 alpha (Homo sapiens), P49840. GSK-3 alpha kinase, ADP-Glo luminescence, 60 min. inhibition, % at 10 µM. 320,000 tested, 0.1% active. AID 2650, 2010;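 active = more than half of replicates show inhibition above 20%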;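 also: GST-tagged GSK-3 alpha with peptide substrate and 25 µM ATP; 0% = DMSO neutral wells and 100% = GW8510 positive control wells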
Dyrk1A artifact: ADP-Glo luciferase interference without Dyrk1A, dose response, artefact control for Dyrk1A inhibitor project, biochemical, luminescence, cherry-pick, set 02. AID 588348, 2011. ADP-Glo luciferase artifact assay, no Dyrk1A. shares compounds with DYRK1A inh. AC50, µM (doses to about 12 µM), inactives show at the top dose activity change, negative = inhibition. 1,300 tested, under 10 active;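 active = fitted half-maximal dose AC50 no more than ten times the top valid tested dose, with luminescence dropping as dose rises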
Starred values were filed as active, the others as inactive; . = not tested or not shown. The full list was thinned out, with hits kept by preference.

SMILES | GSK3B inh | DYRK1A inh | STK33 kinase inh | CDK5 inh | GSK3A inh | Dyrk1A artifact
COc1cc(C(=O)Nc2cccc(-c3nncn3C)c2)cc(OC)c1OC | 2 | 77* | 6 | 1 | 0 | 10%
COc1cc(NC(=O)c2ccccc2)c(C)cc1NC(=O)CC(CC(=O)O)c1ccccc1 (stereo not drawn) | -1 | 0 | -1 | -1 | -2 | .
O=[N+]([O-])c1ccc(C(O)C[n+]2ccccc2)cc1 (stereo not drawn) | -3 | 1 | -2 | 0 | -3 | .
NC1=NC(=O)/C(=C\c2ccco2)S1 | -1 | 47 | 3 | 2 | 3 | .
Cn1c(=O)c2[nH]c(CCCc3nc4ccccc4[nH]3)nc2n(C)c1=O | . | -4 | . | 0 | . | .
c1csc(CNc2ncnc3ccc(-c4ccoc4)cc23)c1 | . | 74* | 2 | 9 | 1 | 10%
CCOC(=O)Nc1ccc(Cc2ccncc2)cc1 | 3 | . | -1 | -1 | -9 | .
CC(=O)c1cccc(NC(=O)Nc2ccc3c(c2)N(C)C(=O)CS3)c1 | 2 | 50* | 4 | 1 | -2 | 8%
COc1ccc(CCNCC(O)COc2ccc(OC)cc2C(C)(C)C)cc1 (stereo not drawn) | -2 | -1 | 0 | 1 | 3 | .
O=c1cc[nH]c2c1ccc1cccnc12 | -12 | 81* | 1 | -4 | . | 10%
CC(C)c1nnc(NC(=O)CCC(=O)N2CCN(c3ccccc3F)CC2)s1 | 4 | 6 | 1 | 1 | 4 | .
C=CCc1ccc(OCCOc2ccc(/C=N/n3cnnc3)cc2OCC)c(OC)c1 | 2 | 60* | -1 | 1 | -5 | 10%
COc1ccc(C(C(=O)NC2CCCC2)N(C(=O)c2ccoc2C)c2ccc(C)c(C)c2)cc1 (stereo not drawn) | -2 | 2 | -2 | 1 | 2 | .
O=C(c1ccccc1)c1ccc2cc(O)ccc2c1 | -7 | 64* | 14 | 2 | 8 | -1%
CCn1nnnc1SCC(=O)N(C)C1CCS(=O)(=O)C1 (stereo not drawn) | . | -2 | 0 | 1 | -4 | .
N#C/C(=C/c1ccc(O)c(O)c1)c1nc2ccccc2[nH]1 | -2 | 67* | 7 | 1 | 10 | 9%
O=C(N/N=C/c1ccc(O)c(O)c1)N/N=C/c1ccc(O)c(O)c1 | -40 | 80* | 24 | 5 | 54* | 7%
CCCCC(CC)CN=C(N)NC(N)=NCCCCCCN=C(N)NC(N)=NCC(CC)CCCC (stereo not drawn) | . | 52* | 29* | -2 | 20 | 12%
Oc1ccc(/C=N/n2c(C3CCCCC3)n[nH]c2=S)c(O)c1 | -10 | 83* | 12 | 6 | 20 | 9%
Cc1ccccc1NC(=O)Cc1nc(COC(=O)c2ncc(Cl)c(Cl)c2Cl)cs1 | . | . | . | 0 | . | .
COc1ccc(-c2cc(=O)[nH][nH]2)cc1 | -6 | 63* | 1 | 2 | 1 | 8%
Cc1cccc(C)c1NC(=O)C(C)Sc1nnc(C)n1CC1CCCO1 (stereo not drawn) | 1 | 0 | . | -2 | . | .
c1ccc2c(-c3ccncc3)c[nH]c2c1 | 1 | 76* | 7 | 1 | 1 | 8%
COc1ccccc1N=c1oc2cc(O)ccc2cc1C(=O)NCC1CCCO1 (stereo not drawn) | 1 | -3 | -3 | 0 | 0 | .
c1ccc2sc(NN=C3CCCCCC3)nc2c1 | 1 | 62* | 9 | 0 | 4 | 9%
SMILES | GSK3B inh | DYRK1A inh | STK33 kinase inh | CDK5 inh | GSK3A inh | Dyrk1A artifact
COCCOC(=O)C1=C(C)OC(N)=C(C#N)C1c1cc2cccc(C)c2nc1Cl (stereo not drawn) | 2 | 3 | -1 | 0 | -1 | .
C/C=C/c1ccc(O)c(OC)c1 | . | 2 | 0 | 0 | -2 | .
COc1cc(-c2cc(=O)c3c(O)c(OC)c(OC)c(O)c3o2)ccc1O | -26 | 80* | 46* | 5 | 42 | 7%
CC12CC3CC(C)(C1)CC(C(=O)NNC(=O)c1ccncc1)(C3)C2 | -1 | 1 | -1 | -2 | -2 | .
C=CCOc1ccccc1CN(C(=O)CCl)c1ccc2c(c1)OCO2 | 0 | 7 | 0 | 2 | 2 | .
CN(C)CCCOC(=O)COc1ccc(Br)cc1 | -2 | 68* | -1 | -1 | -9 | 9%
CC(C)(C)[C@H]1C=C(C(=O)N2CCN(Cc3ccccc3)CC2)O[C@@H](OCCCCO)C1 | -6 | 53* | 1 | 2 | -1 | 11%
CCC(=O)c1ccc(OCC(=O)OCC(=O)Nc2cccc(S(=O)(=O)N3CCOCC3)c2)cc1 | . | 4 | . | 0 | . | .
O=C1CCN2C=Nc3cccc4ccc1c2c34 | -16 | 73* | 9 | 7 | 16 | 12%
O=C1C(C=NCc2ccncc2)=C(O)c2ccccc21 | 4 | 66* | 1 | 3 | 2 | 10%
O=C(O)c1cccc(COc2cccc3ccccc23)c1 | -2 | 13 | -1 | -3 | -4 | .
CN1C(c2ccccc2)=NO[C@]1(C)c1ccccc1 | 2 | . | -2 | 2 | -3 | .
Cc1cccc(NC(=O)C2NC(=O)CC2c2ccccc2)c1C (stereo not drawn) | 1 | 59* | -1 | 0 | . | 2%
COc1ccc2c(c1)CC/C(=C\C=C\c1ccccc1OC)C2=O | -3 | -1 | 1 | 0 | -5 | .
COc1ccc(NC(=O)N(C)C[C@H]2Oc3c(NS(=O)(=O)c4cccs4)cccc3C(=O)N([C@@H](C)CO)C[C@@H]2C)cc1 | . | 55* | 0 | 0 | 1 | 3%
Oc1[nH]c2ccccc2c1N=NC(=S)N1CCOCC1 | 0 | 13 | -3 | 0 | -4 | .
CN1CCN(C2=C(NS(=O)(=O)c3ccccc3)C(=O)c3ccccc3C2=O)CC1 | 0 | -4 | 2 | 0 | -1 | .
CS(=O)(=O)Nc1ccc(-c2ccc(/C=C3\SC(N)=NC3=O)o2)cc1 | 0 | 84* | -1 | 5 | 55* | 10%
COc1cc(C(C)=O)ccc1Oc1ncnc2c1cnn2-c1ccccc1 | 2 | 62* | 1 | -3 | -1 | 8%
Cc1ccc(S(=O)(=O)N(C)C)cc1NC(=O)COC(=O)CN1C(=O)c2ccccc2C1=O | . | 3 | -1 | 0 | -1 | .
Cc1cn(C2OC(COC(=O)c3ccccc3)C(O)C2Cl)c(=O)[nH]c1=O (stereo not drawn) | 0 | 13 | 3 | 0 | 5 | .
Cc1ccc(NC(=O)C2=C(C(=O)O)CCCC2)cc1Br | -1 | . | -1 | -1 | 1 | .
